From PubChem BioAssay
An excerpt weighted towards active compounds, which were near 0.6% of everything screened.
Rad51 HR inh = blocks human Rad51 in homologous recombination; AID 1385; inhibition, % at 10 µM; 200,000 tested, 0.085% active; Q06609; hRad51 DNA strand exchange, fluorescence dequenching;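 active = inhibition above 40% at the single screening dose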
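Material: human Rad51–ssDNA filaments; Probe or stimulus: labelled 47-mer dsDNA for strand exchange; Doses: single 10 µM dose; Incubation: 37 °C 15-min filament assembly, 30-min compound preincubation, 15-min exchange; Technique: FRET fluorescence dequenching, excitation 485 nm, emission 520 nm; Measure: Fluorescence-based percent inhibition, control- and blank-normalised; Benchmarks: plate control and blank wells.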
PMI act satM6P = activators of human phosphomannose isomerase at near-saturating mannose 6-phosphate. coupled PMI enzyme assay, resazurin fluorescence, 20 min; stronger effect = higher value; 1 = untreated enzyme, 0 = substrate-free blank. 190,000 tested, 0.34% active. activation factor at 20 µM. P34949;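 active = activation factor of 2 or more at 20 µM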
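Test system – human PMI in coupled enzyme assay · Timing – 20 min incubation at room temperature · Detection – Diaphorase-driven resazurin-to-resorufin fluorescence, excitation 544, emission 590 nm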
PMI activator = phosphomannose isomerase (human) activation | P34949 | purified human PMI, coupled resazurin fluorescence, 20 min; stronger effect = higher value; 1 = vehicle control, 0 substrate-free wells | activation factor at 20 µM | 190,000 tested, 0.005% active | AID 1214;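 active = activation factor of 2 or more at 20 µM, relative to plate controls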
TNAP inh hi DEA = TNAP (human) inhibition, high acceptor. 200,000 tested, 0.03% active. purified TNAP, CDP-star luminescence, 1 M DEA. P05186. inhibition, % at 20 µM;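 active = over 50% inhibition of tissue-nonspecific alkaline phosphatase at 20 µM in the single-dose screen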
Target sequence (P05186 whole entry, looked up): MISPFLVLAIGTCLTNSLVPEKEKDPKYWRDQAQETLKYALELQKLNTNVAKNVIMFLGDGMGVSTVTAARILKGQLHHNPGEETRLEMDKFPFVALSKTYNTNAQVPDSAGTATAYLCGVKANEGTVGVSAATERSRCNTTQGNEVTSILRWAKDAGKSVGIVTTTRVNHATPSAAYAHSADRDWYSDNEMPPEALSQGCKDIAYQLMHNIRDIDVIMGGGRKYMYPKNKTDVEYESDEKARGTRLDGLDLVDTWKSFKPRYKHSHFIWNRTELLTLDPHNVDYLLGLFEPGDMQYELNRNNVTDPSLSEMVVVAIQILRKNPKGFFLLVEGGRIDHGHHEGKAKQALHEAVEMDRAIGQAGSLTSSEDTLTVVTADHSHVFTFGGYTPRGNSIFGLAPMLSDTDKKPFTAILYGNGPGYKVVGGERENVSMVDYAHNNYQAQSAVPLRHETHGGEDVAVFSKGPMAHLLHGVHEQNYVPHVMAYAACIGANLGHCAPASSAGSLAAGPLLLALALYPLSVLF
TNAP act hi DEA = increases human TNAP activity under high phosphate acceptor concentration. activation factor at 20 µM. P05186. 200,000 tested, under 10 active. purified TNAP, CDP-star luminescence, 1 M DEA, 30 min; stronger effect = higher value; 0 = EDTA background, 1 = DMSO-only activity. AID 1136;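 active = activation factor at least 2 at 20 µM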
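Test system – human TNAP · Doses – 20 µM single point · Incubation – 30 min, room temperature · Signal – luminescent substrate turnover signal · Read-out basis – activation factor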
TNAP inh no acc = TNAP (human) inhibition, acceptor-free conditions. purified TNAP, CDP-star luminescence, 30 min. inhibition, % at 20 µM. 200,000 tested, 0.26% active. P05186. AID 1012;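 active = tissue-nonspecific alkaline phosphatase inhibition above about 50% at 20 µM in the single-dose screen, limit read from the data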
Of the large screens only hits and unclear results are named; the others gave an inactive call.

CCOc1cc(C=O)ccc1OCC(=O)N1CCCC1	none
O=C(Cc1ccccc1)NC(NNc1ccccc1)(C(F)(F)F)C(F)(F)F	PMI act satM6P 2.5
Oc1ccc(-c2[nH]nc(-c3ccccc3)c2-c2nc3ccccc3[nH]2)cc1	none
CC(=O)/C(=N/Nc1ccccc1C)N1CCOCC1	PMI act satM6P 2.4
Oc1ccc(N=Nc2nc(-c3ccccc3)c(-c3ccccc3)[nH]2)cc1	TNAP inh hi DEA 58
S=c1[nH]c(-c2ccccc2)cs1	PMI act satM6P 2.1
C=C1c2ccccc2NC(=O)N1c1ccc(C)cc1	PMI act satM6P 2.1
O=C1C2CC=CCC2C(=O)N1c1nc2n(n1)C(c1ccccc1)CC(c1ccccc1)N2 (stereo not drawn)	none (no result: Rad51 HR inh)
Cc1nn(Cc2c(F)c(F)c(F)c(F)c2F)c(C)c1NC(=O)c1c(-c2ccccc2)nn(-c2ccccc2)c1C	none
CCS(=O)(=O)n1nc(-c2ccc(Cl)cc2)nc1SC	TNAP inh no acc 61
CCC1CCCCN1C(=O)COC(=O)c1n[nH]c2ccccc12 (stereo not drawn)	TNAP inh no acc 56
CC(Oc1ccc(Cl)cc1)C(=O)/C=C/N(C)C (stereo not drawn)	none
CCS(=O)(=O)n1nc(-c2ccco2)nc1SC	none
O=C(COC(=O)c1n[nH]c2ccccc12)NC(=O)NC1CCCC1	none
O=C(CN(Cc1ccco1)C(=O)CCC(=O)Nc1nccs1)NCc1ccccc1	Rad51 HR inh 125
Cc1cc(SCC(=O)Nc2ccc(O)cc2)n2nc(C)c(-c3ccccc3)c2n1	none (no result: PMI act satM6P, PMI activator, TNAP inh hi DEA, TNAP act hi DEA, TNAP inh no acc)
COc1cc2c(cc1OC)C(c1cc3cc4c(cc3[nH]c1=O)OCO4)N(C(=O)C1CC1)CC2 (stereo not drawn)	none (no result: Rad51 HR inh)
CC1(OC(=O)C2CCCC2)C(=O)C=C2C=C(c3ccsc3)N(Cc3ccco3)C=C2C1=O (stereo not drawn)	none (no result: PMI act satM6P, PMI activator, TNAP inh hi DEA, TNAP act hi DEA, TNAP inh no acc)
Cc1ccc(S(=O)(=O)N/N=C/c2ccc(O)c(O)c2)cc1[N+](=O)[O-]	TNAP inh no acc 67
CCN(CC)C(=S)SCC(=O)c1ccccc1	none
Cc1ccc(N2C(=O)c3cccc4cccc(c34)C2=O)cc1	none
Oc1ccc(N=Nc2n[nH]c(-c3ccccc3)n2)cc1	TNAP inh no acc 74 (no result: Rad51 HR inh)
C[C@](N)(Cc1ccc(O)c(O)c1)C(=O)O	TNAP inh no acc 54
O=C(CSc1ccccc1C(=O)O)c1ccc([N+](=O)[O-])cc1	PMI act satM6P 2.2 (no result: Rad51 HR inh)
Fc1ccc(-c2csc(=S)[nH]2)cc1	PMI act satM6P 2.4
COn1c(SC(C)C)nc2ccccc2c1=O	none
COc1cc(NS(=O)(=O)c2ccc(C)c(C)c2)c(OC)cc1Cl	none
Cc1ccc(S(=O)(=O)CCSc2ccc(C(F)(F)F)cn2)cc1	none (no result: PMI act satM6P, PMI activator, TNAP inh hi DEA, TNAP act hi DEA, TNAP inh no acc)
CCN(CC(=O)NCCc1ccc(F)cc1)Cc1nc2ccccc2c(=O)[nH]1	Rad51 HR inh 46 (no result: PMI act satM6P, PMI activator, TNAP inh hi DEA, TNAP act hi DEA, TNAP inh no acc)
COCCCNC(=S)NCCCNc1nc2cc(C)cc(C)c2cc1C#N	PMI act satM6P 2.5 (no result: Rad51 HR inh)
CCOC(=O)C1=C(C)NC(=O)NC1c1ccc(OCC(=O)Nc2ccccc2)c(OC)c1 (stereo not drawn)	none
N#Cc1c(-c2ccco2)c2c([nH]c1=S)CCCC2	none
CC(=O)/C(=N/Nc1cccc(Cl)c1)N1CCOCC1	PMI act satM6P 2
CCOc1cc(/C=N/Nc2cccc(C(=O)O)c2)ccc1OCC(=O)N1CCCCC1	PMI act satM6P 2.3
CCC1(C)Cc2c(C#N)c(N)n(-c3ccccc3)c(=S)c2CO1 (stereo not drawn)	none (no result: Rad51 HR inh)
OCCCn1c(-c2ccccc2)csc1=Nc1ccccc1	none
COc1ccc(-c2cn3c(C)c(C(=O)Nc4cccc(C)n4)sc3n2)cc1	PMI act satM6P 2
CC(C)COC(=O)NCC12C=CC(O1)C1C(=O)N(c3ccc(Cl)cc3)C(=O)C12 (stereo not drawn)	none
NNc1ncnc2sc3c(c12)CCC3	TNAP inh no acc 88
CCC(=O)n1nc(-c2ccccc2)nc1N	none
CCN(CC)C(=S)SCC(=O)c1ccc(F)cc1	TNAP inh no acc 52
CCC(=O)n1nc(-c2ccc(OC)cc2)nc1N	TNAP inh no acc 51
O=C(COc1ccccc1N1C(=O)c2ccccc2C1=O)c1ccc(Cl)cc1	none
Cc1ccc(C(=O)NC2c3ccccc3-c3ccccc32)cc1	none
CC1CCN(C(=O)COC(=O)c2n[nH]c3ccccc23)CC1	TNAP inh no acc 58
COC(=O)c1ccc(NS(=O)(=O)c2cc(C)ccc2OC)cc1	none
O=C(Nc1n[nH]c(C2CCCCC2)n1)C1CCCCC1	TNAP inh no acc 72
C=C1c2cc(C)ccc2NC(=O)N1c1ccc(C)cc1	PMI act satM6P 2.4
O=C(CSc1n[nH]c(=O)[nH]c1=O)c1ccc([N+](=O)[O-])cc1	none (no result: PMI act satM6P, PMI activator, TNAP inh hi DEA, TNAP act hi DEA, TNAP inh no acc)
C/C(=N\Nc1ccc(Cl)cc1)c1ccccn1	PMI act satM6P 2.1
COC(=O)c1n[nH]c2ccccc12	TNAP inh no acc 55
CC(C)CN(CC(C)C)S(=O)(=O)N1CCC(C(=O)NCc2ccccn2)CC1	none
Cc1ccc(-c2cc(-c3n[nH]c(=S)o3)c3ccccc3n2)cc1	PMI act satM6P 2.2
O=C(CSc1ncn[nH]1)NCCOc1ccccc1	none
Cc1[nH]c(=S)c(C#N)c2c1CCCC2	PMI act satM6P 2
COc1cc(/C=N/Nc2ccc(Cl)cc2)ccc1OC(=O)c1cccs1	PMI act satM6P 2.3
Cc1ccc2c(C)cc(=S)[nH]c2c1	PMI act satM6P 2.8
CC1=C(C(=O)OC(C)C)C(c2cncc(-c3ccc(F)cc3)c2)C(C#N)=C(N)O1 (stereo not drawn)	none
COC(=O)C(N)Cc1ccc(O)c(O)c1 (stereo not drawn)	none
COc1ccc(N2CC(C(=O)OCC(=O)c3ccccc3)CC2=O)cc1 (stereo not drawn)	none
COc1ccc(S(=O)(=O)N2CCCCC2)cc1NS(=O)(=O)c1cc(Cl)ccc1Cl	none (no result: Rad51 HR inh)
COc1cccc(-c2cn3nc(C)c(C)nc3n2)c1	PMI act satM6P 2.1
CCN(CC(=O)NCCc1ccc(Cl)cc1)Cc1nc2ccccc2c(=O)[nH]1	none
Cc1ccc(CNC(=O)CSCc2ccccc2)cc1	none
CCCCCC(=O)N/N=C(\C)c1ccccn1	none
CN(C)c1ccc(C(=S)N2CCCCC2)cc1Br	none
O=c1[nH]c(-c2ccccc2)cs1	none (no result: Rad51 HR inh)
Cc1nc(SCC(N)=O)c(C#N)c(C)c1C	none (no result: PMI act satM6P, PMI activator, TNAP inh hi DEA, TNAP act hi DEA, TNAP inh no acc)
CC(C)C(=O)NNc1ccccc1	none
CC(=O)N1CCC(=NNc2ccnc3cc(Cl)ccc23)CC1	PMI act satM6P 2.3
CCOc1cc(/C=N/NC(=O)CSc2nncn2C)ccc1OCc1cccc(C)c1	none
c1ccc(-c2n[nH]c3c2CCC3)cc1	TNAP inh no acc 73
CCOC(=O)c1c(NC(C)=O)sc2c1CCC(C=NCCCN(CC)CC)=C2Sc1ccccc1	none (no result: PMI act satM6P, PMI activator, TNAP inh hi DEA, TNAP act hi DEA, TNAP inh no acc)
